Drawing on ChEMBL document CHEMBL1127829, “Nonpeptide peptidomimetic antagonists of the neuropeptide Y receptor: benextramine analogs with selectivity for the peripheral Y2 receptor” (J Med Chem, 1994), this text covers maximal displacement of specific binding, IC50 and Relative potency for six compounds.

Test [1] can be described thus: Percentage of maximum displacement of 1.0 nM [3H]NPY from rat brain membranes homogenates using 1.0 uM NPY to determine specific binding. Type of test: cell membranes. The following applies: Membrane. An outline of the steps: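 Rat brain membranes (1.2–1.6 mg protein/mL) were incubated with 1.0 nM [3H]NPY and 10⁻³–10⁻⁷ M compound in duplicate. Buffer was pH 7.4 Krebs–Ringer bicarbonate/phosphate with BSA and bacitracin, at 25 °C for 90 min. Nonspecific binding was defined with 1.0 μM NPY, and results were filtered and counted by scintillation. The value is the maximal percentage of specific [3H]NPY binding displaced, from at least triplicate experiments.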

Test [2] in a line: Concentration producing half maximal displacement of [3H]NPY specific binding from benextramine sensitive NPY binding sites in rat brain membranes. It counts as cell membranes. An outline of the steps: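 Membranes from male Sprague–Dawley rat brain (250–300 g), 1.2–1.6 mg protein/mL, were incubated with 1.0 nM [3H]NPY and 10–12 concentrations (10⁻³–10⁻⁷ M) of compound. Incubation was in duplicate in Krebs–Ringer bicarbonate with 50 mM phosphate, 0.1% BSA and 0.05% bacitracin (pH 7.4), at 25 °C for 90 min. Nonspecific binding was set with 1 μM NPY. Bound ligand was collected on PEI-treated GF/A filters and counted by scintillation. Runs were done at least in triplicate, and averaged data were fit to a two-site competitive isotherm.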
On the technique in general: Loss of bound radioactivity is the signal in a displacement assay; it reports binding, not function.

The species named for a further test is Rattus norvegicus. In words: Relative potency in displacing 1 nM [3H]NPY from benextramine-sensitive rat brain NPYsites.

pIC50: −log10 of the molar value.

In general, pIC50 refers to the IC50 on a negative log10 scale, so that one unit is a factor of ten. A low value points to a high IC50. `c1ccc2cc(CNCCCCCCNCCSSCCNCCCCCCNCc3ccc4ccccc4c3)ccc2c1` came in with a maximal displacement of specific binding in test [1] of 68%. In test [2], the pIC50 is 4.50. For the same compound, the Relative potency in the test listed under Rattus norvegicus is 1.8.
For `c1ccc2cc(CNCCCCCCNCCCCCCNCCCCCCNCc3ccc4ccccc4c3)ccc2c1`, in that order: 75%, 4.32 and 1.
For `N=C(N)N(CCCCCCNCc1ccc2ccccc2c1)CCCCCCN(CCCCCCNCc1ccc2ccccc2c1)C(=N)N`, in that order: 72%, 4.74 and 2.6.
For `N=C(N)N(CCCCCCNCc1ccc2ccccc2c1)CCSSCCN(CCCCCCNCc1ccc2ccccc2c1)C(=N)N`, in that order: 76%, 4.83 and 3.9.
The compound `N=C(N)N(CCCCCCNCC12C[C@H]3C[C@@H](C1)C[C@@H](C2)C3)CCSSCCN(CCCCCCNCC12C[C@H]3C[C@@H](C1)C[C@@H](C2)C3)C(=N)N` gave a maximal displacement of specific binding in test [1] of 68%. This compound also had a pIC50 in test [2] of 4.82. In the test listed under Rattus norvegicus, this compound came in with a Relative potency of 3.8.
For `COc1ccccc1CNCCCCCCNCCSSCCNCCCCCCNCc1ccccc1OC` [BENEXTRAMINE], in that order: 65%, 4.24 and 1.
